The text below walks through data of ChEMBL document CHEMBL3259763, “Synthesis and antifilarial activity of chalcone-thiazole derivatives against a human lymphatic filarial parasite, Brugia malayi” (Eur J Med Chem, 2014).

Data set [1] relates to Brugia malayi. Nature of the data set: Antifilarial activity against Brugia malayi adult worm assessed as inhibition of parasite motility after 48 hrs by microscopic analysis. Type of data set: functional, organism-based. The procedure, abridged:
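Freshly isolated adult female B. malayi were washed in HBSS (pH 7.2) and incubated one worm/ml/well, in triplicate, in HBSS with penicillin/streptomycin. Two-fold dilutions from 0.38-40 µM were given in DMSO (final <0.1%), with DMSO controls. After 48 h, motility was scored 0-4 under a microscope. IC50 was found by linear interpolation of percent inhibition versus DMSO.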

In data set [2] the test system is Brugia malayi. Nature of the data set: Antifilarial activity against Brugia malayi adult worm assessed as inhibition of parasite viability after 48 hrs by MTT assay. Type of data set: functional. In a few lines:
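Adult female B. malayi washed in HBSS pH 7.2, one worm/mL/well in triplicate, exposed 48 h at 37 °C in 5% CO2 to two-fold dilutions (0.38-40 µM; DEC 15.63-1000 µM) in HBSS with penicillin/streptomycin, DMSO <0.1% final; after motility scoring the same worms taken for MTT reduction; % inhibition vs DMSO control, IC50 by linear interpolation.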
In general terms: Formazan colour is commonly taken as a measure of viable cells.

Data set [3] concerns Brugia malayi. Description: Antifilarial activity against Brugia malayi microflilariae worm assessed as inhibition of parasite motility after 48 hrs by microscopic analysis. Type of data set: functional, organism-based. In a few lines: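 B. malayi microfilariae were washed in HBSS (pH 7.2) and plated at 40-50 mf/100 µL/well, in triplicate, in HBSS with penicillin/streptomycin. Two-fold dilutions from 0.38-40 µM were given in DMSO (final <0.1%), with DMSO controls, for 48 h at 37 °C, 5% CO2. Motility was scored microscopically, and IC50 was found by linear interpolation over control.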

Data set [4] can be described thus: Cytotoxicity against African green monkey Vero C1008 cells assessed as cell death by three-fold serial dilution method. Type of data set: cell-based. The conditions noted are these: chlorocebus sabaeus. The procedure, abridged:
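Vero C1008 cells exposed to three-fold serial dilutions of test agents, starting above 20 x LC100; CC50 obtained by linear interpolation between the concentrations bracketing 50% inhibition.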

Data set [5] is described as follows: (§1) Selectivity index, ratio of CC50 for African green monkey Vero C1008 cells to IC50 for Brugia malayi adult worm. Format: functional. The procedure, abridged:
(§2)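 SI computed as CC50 (Vero C1008) divided by IC50 against adult worms or mf; IC50 values from 48 h exposure of parasites to two-fold dilutions at 37 °C, with % inhibition vs DMSO-treated worms and linear interpolation.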

Data set [6] in a line: (§3) Selectivity index, ratio of CC50 for African green monkey Vero C1008 cells to IC50 for Brugia malayi microflilariae worm. Format: functional. In a few lines: as §2
Data set [7] relates to Brugia malayi. Description: Antifilarial activity against Brugia malayi adult worm infected in jird assessed as embryostatic effect at 100 mg/kg, sc administered for 5 days starting from day 7/8 post-worm transplantation (reference value: 9.80 +/- 5.63%). Type of data set: functional. The conditions noted are these: route subcutaneous.
For a further data set, the system named is Meriones unguiculatus. Nature of the data set: Toxicity in jird infected with Brugia malayi adult worm assessed as normal behaviour at 100 mg/kg, sc administered for 5 days starting from day 7/8 post-worm transplantation measured on day 60 post-initiation of drug treatment. Further details: dose 100 mg/kg, route subcutaneous. The conditions noted are these: gerbil, in vivo, 120 h. Format: organism-based.

The test system of data set [8] is Brugia malayi. Description: Antifilarial activity against third stage infective larvae (L3) form of Brugia malayi infected in Mastomys coucha assessed as reduction in adult worm recovery at 100 mg/kg, sc administered for 5 days measured on day 91 post-initiation of drug treatment. The conditions noted are these: route subcutaneous. Format: functional. The procedure, abridged:
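M. coucha carrying 5-7 month old L3-induced sub-periodic B. malayi infections received 5 days of s.c. dosing (vehicle 0.1% Tween-80; DEC in water). Killed day 91 p.i.t.; adults were recovered from teased heart, lung and testes, and % reduction in recovery was calculated vs vehicle controls.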

Data set [9] deals with Brugia malayi. Description: Antifilarial activity against third stage infective larvae (L3) form of Brugia malayi infected in Mastomys coucha assessed as female sterilizing efficacy at 100 mg/kg, sc administered for 5 days measured on day 91 post-initiation of drug treatment (reference value: 23%). Type of data set: functional. The conditions noted are these: route subcutaneous.

In a further data set the test system is Mastomys coucha. Description: Toxicity in Mastomys coucha infected with third stage infective larvae (L3) form of Brugia malayi assessed as normal behaviour at 100 mg/kg, sc administered for 5 days measured on day 91 post-initiation of drug treatment. Type of data set: organism-based. On the set-up: dose 100 mg/kg, route subcutaneous. The conditions noted are these: in vivo, 120 h.

Data set [10] concerns Brugia malayi. Description: Antifilarial activity against Brugia malayi adult worm infected in jird assessed as microfilaricidal activity at 100 mg/kg, sc administered for 5 days starting from day 7/8 post-worm transplantation measured on day 7 post-initiation of drug treatment. Type of data set: functional, organism-based. On the set-up: dose 100 mg/kg. In a few lines: (§4)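 Mf in peritoneal cavity of transplanted jirds were examined on day 7/8 p.i.t. after 5 days of s.c. dosing started on day 7/8; change was expressed as % of the pretreatment mf count.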

Data set [11] has as its system Brugia malayi. Description: Antifilarial activity against Brugia malayi adult worm infected in jird assessed as macrofilaricidal efficacy by measuring reduction in adult worm recovery at 100 mg/kg, sc administered for 5 days starting from day 7/8 post-worm transplantation measured on day 60 post-initiation of drug treatment. Format: functional. The conditions noted are these: route subcutaneous. In a few lines:
(§5)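 Jirds carrying intraperitoneally transplanted B. malayi (sub-periodic) adults were dosed s.c. for 5 days starting day 7/8 after transplantation; test agents were suspended fresh daily in 0.1% Tween-80, DEC in water, ivermectin in 0.1% Tween-80. Killed day 60 p.i.t.; worms recovered from peritoneal washings were counted, and % reduction was calculated vs vehicle controls (4-8 animals).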

For data set [12], the system named is Vero C1008. The data set is described as §1. Format: functional. The procedure, abridged: as §2
The test system of data set [13] is Vero C1008. Described as §3. Type of data set: functional. The procedure, abridged:
as §2

In data set [14] the test system is Brugia malayi. Description: Antifilarial activity against Brugia malayi adult worm infected in jird assessed as embryostatic effect at 1 mg/kg, sc administered for 5 days starting from day 7/8 post-worm transplantation (reference value: 9.80 +/- 5.63%). Format: functional, organism-based. Further details: dose 1 mg/kg.
The subject of data set [15] is Brugia malayi. Description: Antifilarial activity against Brugia malayi adult worm infected in jird assessed as microfilaricidal activity at 1 mg/kg, sc administered for 5 days starting from day 7/8 post-worm transplantation measured on day 7 post-initiation of drug treatment. Type of data set: functional, organism-based. On the set-up: dose 1 mg/kg. The procedure, abridged: as §4

Data set [16] deals with Brugia malayi. Nature of the data set: Antifilarial activity against Brugia malayi adult worm infected in jird assessed as reduction in adult worm recovery at 1 mg/kg, sc administered for 5 days starting from day 7/8 post-worm transplantation measured on day 60 post-initiation of drug treatment. Format: functional, organism-based. On the set-up: dose 1 mg/kg. In a few lines: as §5

Calls of active or inactive are those of the source. The rule behind the calls is not given here.

Take `Cc1ccc(C(=O)/C=C/c2cc(/C=N/c3nccs3)c(O)c(C(C)(C)C)c2)cc1`: the results for the LC100 in the data set with Brugia malayi [1] and with Brugia malayi [3] were above 40 µM and 40 µM, respectively. In addition, the inhibition result with Brugia malayi [2] is “inactive”.

Regarding `COc1ccc(C(=O)/C=C/c2cc(/C=N/c3nccs3)c(O)c(C(C)(C)C)c2)cc1`, the LC100 is above 40 µM in the data set on Brugia malayi [1] and 40 µM in the data set on Brugia malayi [3]. Further, the inhibition result with Brugia malayi [2] is “inactive”.

As to `Cc1ccc(C(=O)/C=C/c2cc(C)c(O)c(/C=N/c3nccs3)c2)cc1`, the LC100 with Brugia malayi [1] and with Brugia malayi [3] was above 40 µM in each case. Also, the inhibition entry in the data set on Brugia malayi [2] is “inactive”.

For `CCCc1cc(/C=C/C(=O)c2ccc(OC)cc2)cc(/C=N/c2nccs2)c1O`, the LC100 with Brugia malayi [1] and with Brugia malayi [3] was above 40 µM in each case. Further, in the data set with Brugia malayi [2], the inhibition result is “inactive”.

Regarding `Cc1cc(/C=C/C(=O)c2cccs2)cc(/C=N/c2nccs2)c1O`, the LC100 in the data set with Brugia malayi [1] and in the data set on Brugia malayi [3] was above 40 µM throughout.

Regarding `CC(C)c1cc(/C=C/C(=O)c2cccs2)cc(/C=N/c2nccs2)c1O`, the LC100 in the data set with Brugia malayi [1] and in the data set on Brugia malayi [3] was above 40 µM in each case. Besides, the inhibition result in the data set on Brugia malayi [2] is “inactive”.

For `CCCc1cc(/C=C/C(=O)c2ccc(C)cc2)cc(/C=N/c2nccs2)c1O`, the LC100 with Brugia malayi [1] and with Brugia malayi [3] was above 40 µM in each case. Also, in the data set with Brugia malayi [2], the inhibition entry was “inactive”.

For IVERMECTIN [listing 1 of 2 here], the results for the IC50 in the data set on Brugia malayi [1] and with Brugia malayi [3] were 3.05 µM and 1.57 µM, respectively. Besides, the CC50 in data set [4] (vero) worked out at 230 µM.

Consider `CC(C)(C)c1cc(/C=C/C(=O)c2cccs2)cc(/C=N/c2nccs2)c1O`, for which the LC100 in the data set with Brugia malayi [1] was 2.5 µM; with Brugia malayi [3] it was 5 µM. For the same compound, the IC50 with Brugia malayi [1] (Brugia malayi, 48 h) is 0.9 µM; in the data set with Brugia malayi [3] (Brugia malayi, 48 h), 1.8 µM. The inhibition (INH) in the data set with Brugia malayi [2] amounted to 49%. In addition, the CC50 in data set [4] (Vero C1008 cells) worked out at 40 µM. The results for the “Ratio CC50/IC50” value in [5] and in [6] were 44 and 22, respectively. For the same compound, the Activity in the data set on Brugia malayi [7] is on record as 100%; with Meriones unguiculatus, “Non-toxic”; with Brugia malayi [9], 44%; with Mastomys coucha, “Non-toxic”. In addition, the inhibition in vivo at 100 mg/kg in the data set with Brugia malayi [8] was 48.6%.

Take `CC(C)c1cc(/C=C/C(=O)c2ccco2)cc(/C=N/c2nccs2)c1O`: in the data set on Brugia malayi [10], the outcome was inactive. In addition, the LC100 in the data set on Brugia malayi [1] and in the data set with Brugia malayi [3] was 10 µM throughout. The IC50 turned out to be 3.2 µM with Brugia malayi [1] (Brugia malayi, 48 h) and 3.5 µM with Brugia malayi [3] (Brugia malayi, 48 h). Further, in the data set with Brugia malayi [2], the inhibition (INH) turned out to be 63%. Besides, the CC50 in data set [4] (Vero C1008 cells) was found to be 60 µM. In addition, the “Ratio CC50/IC50” value in [5] stood at 19; in data set [6], 17. Also, the Activity with Brugia malayi [7] is given as 0%; with Meriones unguiculatus, “Non-toxic”; in the data set with Brugia malayi [9], 30%; in the data set with Mastomys coucha, “Non-toxic”. Besides, the inhibition in vivo at 100 mg/kg with Brugia malayi [11] came to 18.2%; in the data set on Brugia malayi [8], 40.9%.

For the compound `Cc1cc(/C=C/C(=O)c2ccco2)cc(/C=N/c2nccs2)c1O`, the LC100 in the data set on Brugia malayi [1] and with Brugia malayi [3] was above 40 µM each time. For the same compound, the “inhibition (INH)” value in the data set with Brugia malayi [2] is given as 62%.

As to `COc1ccc(C(=O)/C=C/c2cc(/C=N/c3nccs3)c(O)c(C(C)C)c2)cc1`, the LC100 in the data set on Brugia malayi [1] and in the data set on Brugia malayi [3] was above 40 µM throughout. In the data set on Brugia malayi [2], the “inhibition (INH)” value came out at 61%.

In the case of `CC(C)(C)c1cc(/C=C/C(=O)c2ccco2)cc(/C=N/c2nccs2)c1O`, the LC100 in the data set with Brugia malayi [1] was 40 µM; in the data set with Brugia malayi [3], 20 µM. For the same compound, in the data set with Brugia malayi [2], the inhibition entry is “inactive”. Moreover, the CC50 in data set [4] (Vero C1008 cells) was determined as 220 µM. In addition, the IC50 in the data set on Brugia malayi [3] (Brugia malayi, 48 h) was determined as 7.07 µM. Moreover, the “Ratio CC50/IC50” value in [6] was 28.57.

Regarding IVERMECTIN [listing 2 of 2 here], the LC100 in the data set on Brugia malayi [1] was found to be 5 µM; in the data set on Brugia malayi [3] it was 2.5 µM. For the same compound, the figures for the inhibition with Brugia malayi [2] (dose or concentration not given here) and in the data set with Brugia malayi [16] were 5.8% and 21.1%, respectively. In addition, the results for the Ratio CC50/IC50 in the data set with Vero C1008 [12] and in the data set on Vero C1008 [13] were 75.4 and 146, respectively. The Activity in the data set on Brugia malayi [14] is 43.2%. Besides, the outcome in the data set with Brugia malayi [15] was inactive.

Turning to `COc1ccc(C(=O)/C=C/c2cc(C)c(O)c(/C=N/c3nccs3)c2)cc1`, the LC100 in the data set on Brugia malayi [1] and with Brugia malayi [3] was above 40 µM in each case. For the same compound, the “inhibition (INH)” value in the data set with Brugia malayi [2] was determined as 25%.

For the compound `Cc1ccc(C(=O)/C=C/c2cc(/C=N/c3nccs3)c(O)c(C(C)C)c2)cc1`, the LC100 in the data set on Brugia malayi [1] and in the data set on Brugia malayi [3] was above 40 µM throughout.

What is called inhibition is the percentage by which the read-out fell short of the control. One may read the IC50 as the concentration at which inhibition is half-maximal. By CC50 is commonly meant the concentration that lowers cell viability or growth by half. Usually inhibition in vivo stands for how much of the control response was suppressed.
